Measurements published in ChEMBL document CHEMBL1151332, “A new prenylated flavonol from the roots of Sophora flavescens” (J Nat Prod, 1998).
Converted amounts (≈) assume the structure as drawn. The source made the active and inactive calls. The calls are words filed in the database; no cut-off is given here.

Assays:
Human alphaherpesvirus 1 = experiment: Antiviral activity against HSV1 in african green monkey Vero cells assessed as virus-induced cytopathic effect after 3 days by MTT assay; assay type: functional, organism-based; conditions: Human alphaherpesvirus 1, Vero, 72 h
Procedure, shortened: (§1)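 Vero cells seeded at 3 × 10³/well and grown 3-4 days to a confluent monolayer, washed, then infected with virus diluted in DME plus 2% FBS at a dose equal to 50% cell culture inhibitory dose (CCID50) for 60 min at 37 °C. Inoculum removed; medium with graded sample concentrations (below 300 µg/mL) added in duplicate; 3 days at 37 °C, 5% CO2. MTT read-out; EC50 = concentration inhibiting virus-induced CPE by 50%.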

Human alphaherpesvirus 2 = experiment: Antiviral activity against HSV2 in african green monkey Vero cells assessed as virus-induced cytopathic effect after 3 days by MTT assay; assay type: functional, organism-based; conditions: for EC50: Human alphaherpesvirus 2, Vero, 72 h; procedure, shortened: as §1

SMILES | EC50 (Human alphaherpesvirus 1) | Activity (Human alphaherpesvirus 2) | EC50 (Human alphaherpesvirus 2)
C=C(C)[C@H](CC=C(C)C)Cc1c(O)cc(OC)c(C(=O)/C=C/c2ccc(O)cc2O)c1O [KURAIDIN] | > 300 µg/mL | inactive | –
C=C(C)[C@H](CCC(C)(C)O)Cc1c(O)cc(OC)c2c1O[C@H](c1ccc(O)cc1O)CC2=O [KURARINOL] | 60 µg/mL (≈ 131 µM) | – | 44 µg/mL (≈ 96.4 µM)
C=C(C)[C@H](CCC(C)(C)O)Cc1c(O)cc(OC)c2c1O[C@H](c1ccc(O)cc1O)[C@@H](O)C2=O [KUSHENOL H] | > 300 µg/mL | – | 162 µg/mL (≈ 343 µM)
C=C(C)[C@H](CCC(C)(C)O)Cc1c(O)cc(OC)c2c1O[C@H](c1ccc(O)cc1O)[C@H](O)C2=O [KUSHENOL K] | > 300 µg/mL | – | 147 µg/mL (≈ 311 µM)
COc1cc(O)c(CC=C(C)C)c2oc(-c3ccc(O)cc3)c(O)c(=O)c12 [SOPHOFLAVESCENOL] | > 300 µg/mL | inactive | –
OC[C@H]1O[C@@H](Oc2ccc3c(c2)OC[C@H]2c4cc5c(cc4O[C@@H]32)OCO5)[C@H](O)[C@@H](O)[C@@H]1O [TRIFOLIRHIZIN] | > 300 µg/mL | inactive | –
